# Compounds with a hit are over-represented: about 3.7% of the library has one in this group of screens.
# KCNQ1 inh – blocks the human KCNQ1 potassium channel. CHO-K1 KCNQ1, FluxOR thallium flux fluorescence; stronger effect = higher value. B-score at 10 µM. actives 1.3% (n = 310,000). AID 2642;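 active means compounds whose thallium flux B-score, printed positive for inhibition, exceeds three library SD while starting fluorescence stays within three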;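 further: channel opened by potassium depolarization with thallium stimulus after 20 min compound exposure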
# hERG rescue – shields human hERG channel from block by proarrhythmic agents | activation (rescue from dofetilide block), less the hit threshold, % at 10 µM | Q12809 | actives 0.51% (n = 310,000) | CHO-hERG, FluxOR thallium flux, dofetilide IC70 present;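 active means activation above the mean of controls blocked by dofetilide plus 5 SD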;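 further: thallium influx through hERG after potassium depolarization seen as dye fluorescence rise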
# KCNK3 block – human KCNK3 channel inhibition, primary screen; B-score at 10 µM; CHO-KCNK3 thallium flux, FluxOR fluorescence; stronger effect = lower value; actives 0.84% (n = 340,000);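 active means B-score under library mean minus 4 SD, starting fluorescence ratio at most library mean plus 5 SD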;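 further: more negative B-score means stronger inhibition of thallium flux through KCNK3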
# Target sequence (O14649 whole entry, looked up): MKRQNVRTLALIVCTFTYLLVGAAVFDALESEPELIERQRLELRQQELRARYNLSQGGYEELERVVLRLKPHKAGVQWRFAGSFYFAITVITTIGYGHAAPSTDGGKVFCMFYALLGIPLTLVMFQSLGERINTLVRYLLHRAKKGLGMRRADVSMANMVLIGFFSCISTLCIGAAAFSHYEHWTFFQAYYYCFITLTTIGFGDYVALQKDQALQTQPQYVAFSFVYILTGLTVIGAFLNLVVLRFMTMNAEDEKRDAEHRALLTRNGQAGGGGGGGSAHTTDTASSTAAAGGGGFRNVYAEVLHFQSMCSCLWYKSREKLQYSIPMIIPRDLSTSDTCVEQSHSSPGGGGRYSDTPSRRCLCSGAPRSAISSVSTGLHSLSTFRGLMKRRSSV
# KCNK9 inh – inhibitors of human KCNK9 two-pore domain potassium channel; Q9NPC2; HEK293 KCNK9, FluxOR thallium flux fluorescence; stronger effect = lower value; B-score at 10 µM; actives 1.2% (n = 310,000);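 active means ratio B-score over 3 SD below the library mean, with starting fluorescence within 5 SD of its mean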;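 further: negative B-score means less thallium flux so channel inhibition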
# Kir21 inh – inhibitors of mouse Kir2.1 inward-rectifier potassium channel; B-score at 10 µM; P35561; actives 0.85% (n = 310,000); HEK293-Kir2.1, FluxOR thallium flux fluorescence; stronger effect = lower value;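 active means fluorescence ratio B-score at or below minus 3 SD of library scores, with starting-brightness B-score within 2 SD, cut at about -4.2 in these data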;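 further: channel flux triggered by added potassium and thallium sulfate stimulus; B-score of peak minus minimum fluorescence over baseline after thallium stimulus; more negative B-score means stronger Kir2.1 block with less thallium influx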
# KCNQ1 pot – potentiators or activators of human KCNQ1 potassium channel | actives 0.35% (n = 310,000) | B-score at 10 µM | AID 2648 | CHO-K1 KCNQ1, thallium flux FluxOR fluorescence; stronger effect = higher value;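 active means fluorescence ratio B-score, a plate-corrected score, at least three library SD, with initial intensity B-score within 5 SD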
#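 Medium – assay buffer, equal DMSO in all wells · Material – CHO-K1 cell line with stable KCNQ1 potassium channel expression · Signal – kinetic FluxOR thallium fluorescence, 10-s 1-Hz baseline, 110-s post-stimulus read · Compound – single concentration per compound, DMSO matched to controls · Schedule – 37 °C overnight plating, 90-min dark dye load, 20-min compound pretreatment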
# * = called active by the depositor; i = inactive; / = no result shown.
SMILES,KCNQ1 inh,hERG rescue,KCNK3 block,KCNK9 inh,Kir21 inh,KCNQ1 pot
Cc1cc(C(C)(C)C)c(OC(=O)[C@@H]2OC(c3ccccc3)=C[C@H]2c2ccccc2)c(C(C)(C)C)c1,/,/,i,/,/,/
O=[N+]([O-])c1ccc(-c2ccc(/C=N/n3cnnc3)o2)c(Br)c1,i,7.5*,i,i,1.3,i
CCOC(=O)C(C#N)C(Cc1ccccc1)c1ccco1 (stereo unspecified),i,-4,i,i,-4.7*,i
NC(N)=N/N=C/c1ccccc1,i,-9,i,i,-1.5,i
NS(=O)(=O)c1ccc(NC(=O)CSc2nc3c(cnn3-c3ccccn3)c(=O)[nH]2)cc1,/,/,i,/,/,/
CCOc1ccc(NC(=O)CN(C)C(=O)c2ccc3c(c2)S(=O)(=O)N=C2CCCCCN23)cc1OCC,/,/,i,/,/,/
Cc1ccccc1S(=O)(=O)c1c(C)cc(C)n(C(C)C)c1=O,i,-7,i,i,-4.4*,i
Cc1nc(Cl)c(C#N)cc1-c1ccccc1,i,-4,i,i,-0.06,i
Cc1cccc(N2CCN(C(=O)c3ccncc3)CC2C)c1 (stereo unspecified),i,6.1*,i,i,-0.16,i
COc1cc2c(cc1OC)C1=CC(=O)C(=O)N1C(C)(C)C2,12*,-11,i,i,-0.77,i
CC(C)(C)OC(=O)NCCc1nnc(SCc2cccc(Cl)c2)o1,i,-11,i,i,-12*,i
CC(=O)c1ccc(S(=O)(=O)NCCC(=O)OCC(=O)N2CCCC2=O)cc1,i,-11,i,i,0.68,i
Cc1nnc(NC(=O)CN2CCN(Cc3ccc(F)cc3Cl)CC2)s1,i,6.3*,i,i,0.35,i
CCCn1nc(C(=O)N2CCN(S(=O)(=O)c3ccc(C)c(C)c3)CC2)c2ccccc2c1=O,/,/,-9.5*,/,/,/
CCOC(=O)C1=C(C)NC(C)=C(C(=O)OCC)C1/C=C/c1ccccc1OC,i,-1,i,i,0.7,i
COc1ccc(Cl)cc1C(=O)NCCN(C)C,i,6.8*,i,i,0,i
O=C(N/N=C/c1ccccn1)c1cc(Br)ccc1O,i,0,i,i,-0.35,10*
CN(CC(=O)NCc1cccs1)CC(=O)Nc1ccc(F)c(F)c1F,i,-11,i,i,1.2,i
Cc1ccc2nc(C)c3c(c2c1)N(c1ccc(F)cc1)CC3,i,-14,i,i,-5.3*,i
CN1Cc2sc(NC(=S)NC(=O)c3ccccc3)c(C#N)c2CC1(C)C,8*,-15,i,i,1.3,i
Cc1ccn(CC(=O)NC2CC(C)(C)Cc3c2cnn3-c2ccc(F)cc2)n1 (stereo unspecified),i,-12,i,i,-0.95,i
Oc1c(N=Nc2ccccn2)ccc2ccccc12,i,25*,i,i,-0.01,29*
O=C(O)[C@H](Cc1ccccc1)NC(=O)N1CCN(c2ccccc2)CC1,i,-8,i,i,-0.44,i
COc1ccc(S(=O)(=O)N2CCc3ccccc32)cc1C(=O)NCc1ccco1,/,/,i,/,/,/
CS(=O)(=O)N(CC(=O)O)c1ccc(C23CC4CC(CC(C4)C2)C3)cc1,i,-7,i,i,-1.8,i
SMILES,KCNQ1 inh,hERG rescue,KCNK3 block,KCNK9 inh,Kir21 inh,KCNQ1 pot
NC(=O)C[n+]1cccc(CNC(=O)c2ccc(OC(F)F)cc2)c1,i,4.6*,i,i,-0.07,i
CC(=O)c1ccc(OCc2cc(C(=O)NC3CCCCC3)no2)cc1,i,-8,i,i,0.26,i
Cc1cc(S(=O)(=O)N2CCOCC2)ccc1OCC(=O)NCc1ccco1,i,6.7*,i,i,-0.07,i
Cc1ccccc1NC(=O)CCN1CCCCCC1,i,4.8*,i,i,0.54,i
COc1cccc(C(c2nnnn2Cc2ccco2)N2CCN(c3cccc(C)c3C)CC2)c1OC (stereo unspecified),6*,-6,i,-6.8*,0.14,i
COCCNC(=O)c1cccc(Nc2nc(-c3ccccc3)c3cc(Cl)ccc3n2)c1,i,-7,i,-6.8*,1.9,i
